Active and inactive are the calls of the source. The calls are words filed in the database; no cut-off is given here.
Assays:
[1] = target: T1, Bromodomain-containing protein 4 (Homo sapiens, UniProt O60885); experiment: Inhibition of BRD4 in human HCT116 cells assessed as induction of autophagy by measuring decrease in p62 expression at 0.2 to 0.5 uM measured after 24 hrs by Western blot analysis; assay type: cell-based
HCT-116 [2] = experiment: Antitumor activity against human HCT116 cells xenografted in BALB/cAnNCrl mouse assessed as increase in TUNEL positive apoptotic nuclei in tumor tissue at 15 to 30 mg/kg, po administered on day 1 to day 19 measured on day 19 by TUNEL assay; assay type: functional, organism-based
How it was run: (§1)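 HCT-116 xenograft mice were dosed orally at 15 or 30 mg/kg, or 30 mg/kg for reference agents, for 19 days, with vehicle or saline controls. Tumor sections were stained for Ki-67, c-Myc, Ac-H3, BRD4, LC3-II, LIFR and p-STAT3 by immunohistochemistry, and TUNEL staining was used as the apoptosis marker.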

[3] = target: T1, Bromodomain-containing protein 4; experiment: Inhibition of BRD4 in human HCT116 cells transfected with ATG5 siRNA assessed as induction of autophagy by measuring p62 degradation at 0.5 uM by Western blot analysis; assay type: cell-based
How it was run: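 HCT-116 cells first transfected with ATG5 siRNA or scramble siRNA; after silencing, exposed to 0.5 µM test agent or normal saline, then ATG5, AMPKα, p-AMPKα, p62 and LC3 protein assessed by western blot.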

[4] = target: T1, Bromodomain-containing protein 4; experiment: Inhibition of BRD4 in human HCT116 cells transfected with GFP-LC3 assessed as induction of autophagy by measuring increase in LC3 puncta at 0.5 uM measured after 24 hrs by confocal fluorescence microscopy; assay type: cell-based
How it was run: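 HCT-116 cells transfected with GFP-LC3 plasmid, then incubated 24 h with 0.5 µM test agent; LC3 puncta (autophagosomes) imaged by confocal fluorescence microscopy.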

HCT-116 [5] = experiment: Induction of apoptosis in human HCT116 cells assessed as viable cells at 0.5 uM by Annexin-V FITC/propidium iodide staining-based flow cytometry (reference value: 93.4 %); assay type: functional; conditions: read-out: Activity
HCT-116 [6] = experiment: Antitumor activity against human HCT116 cells xenografted in orally dosed BALB/cAnNCrl mouse assessed as reduction in tumor volume administered on day 1 to day 19 relative to control; assay type: functional, organism-based
How it was run: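 HCT-116 xenografts in mice were given the test agent orally at 15 or 30 mg/kg, with a saline control group, over 19 days. Tumor volume was followed during treatment and tumors were weighed at the end. Body weight was monitored. Inhibition is expressed as treatment-to-control (T/C) ratio.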

HT-29 = experiment: Cytotoxicity against human HT-29 cells assessed as reduction in cell viability; assay type: functional, cell-based
How it was run: (§2)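 Antiproliferative IC50 values were measured by MTT assay across a panel of colorectal carcinoma cell lines and normal colorectal epithelial cells.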

Homo sapiens [7] = species on record: Homo sapiens; experiment: Inhibition of BRD4/HDAC in human HCT116 cells assessed as inhibition of IL6-JAK-STAT3 signaling pathway by measuring decrease in OSMR expression at 0.5 uM after 24 hrs by Western blot analysis; assay type: cell-based
How it was run: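 HCT-116 cells treated 24 h with 0.5 µM, 5.0 µM or 10 µM test agent depending on compound; OSMR, LIFR and downstream pathway proteins detected by western blot.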

[8] = Toxicity in BALB/cAnNCrl mouse xenografted with human HCT116 cells assessed as effect on heart morphological changes at 15 to 30 mg/kg, po administered on day 1 to day 19 measured on day 19 by hematoxylin and eosin staining based assay; assay type: organism-based; conditions: in vivo
How it was run: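 HCT-116 xenograft mice dosed orally at 15 or 30 mg/kg for 19 days, saline as vehicle control; body weights tracked, and main organs sectioned and H&E-stained at study end.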

Mus musculus [9] = experiment: Downregulation of Ki67 expression in tumor tissue of BALB/cAnNCrl mouse xenografted with human HCT116 cells at 15 to 30 mg/kg, po administered on day 1 to day 19 measured on day 19 by Ki67-staining based immunohistochemical analysis; assay type: functional, organism-based; how it was run: as §1
Histone deacetylase 7 = target: T2, Histone deacetylase 7 (Homo sapiens, UniProt Q8WUI4); experiment: Inhibition of HDAC7 (unknown origin) using biotinylated histone H3 KAc peptide (1 to 21 residues) as substrate by HTRF assay
T2 sequence (Q8WUI4 whole entry): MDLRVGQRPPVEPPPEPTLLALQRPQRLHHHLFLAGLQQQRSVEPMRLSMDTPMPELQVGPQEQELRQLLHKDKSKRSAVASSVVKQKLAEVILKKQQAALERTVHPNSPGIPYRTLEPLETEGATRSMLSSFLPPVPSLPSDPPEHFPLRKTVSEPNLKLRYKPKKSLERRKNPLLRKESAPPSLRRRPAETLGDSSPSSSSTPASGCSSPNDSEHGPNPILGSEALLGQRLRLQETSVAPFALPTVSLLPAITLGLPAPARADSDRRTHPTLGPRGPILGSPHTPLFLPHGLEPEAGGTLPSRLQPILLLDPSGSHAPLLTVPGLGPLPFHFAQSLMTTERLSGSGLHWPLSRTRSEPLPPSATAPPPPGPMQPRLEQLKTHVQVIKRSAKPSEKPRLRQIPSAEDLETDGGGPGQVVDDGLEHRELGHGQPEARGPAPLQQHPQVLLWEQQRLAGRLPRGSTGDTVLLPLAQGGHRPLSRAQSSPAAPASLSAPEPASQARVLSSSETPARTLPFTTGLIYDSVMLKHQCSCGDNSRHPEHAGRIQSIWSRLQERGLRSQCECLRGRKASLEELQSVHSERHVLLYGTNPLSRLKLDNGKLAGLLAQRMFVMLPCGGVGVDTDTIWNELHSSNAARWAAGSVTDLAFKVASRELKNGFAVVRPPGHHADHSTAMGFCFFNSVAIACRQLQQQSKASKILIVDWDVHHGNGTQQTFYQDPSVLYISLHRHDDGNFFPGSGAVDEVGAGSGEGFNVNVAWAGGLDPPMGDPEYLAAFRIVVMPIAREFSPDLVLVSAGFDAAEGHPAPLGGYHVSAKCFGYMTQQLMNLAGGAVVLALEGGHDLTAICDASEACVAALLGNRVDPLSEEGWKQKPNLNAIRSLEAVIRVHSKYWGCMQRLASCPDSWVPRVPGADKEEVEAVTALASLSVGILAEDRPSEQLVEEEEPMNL

Histone deacetylase 9 = Histone deacetylase 9 (Homo sapiens, UniProt Q9UKV0); experiment: Inhibition of HDAC9 (unknown origin) using biotinylated histone H3 KAc peptide (1 to 21 residues) as substrate by HTRF assay
Chain of Histone deacetylase 9 (Q9UKV0 whole entry, the tested form may be a part): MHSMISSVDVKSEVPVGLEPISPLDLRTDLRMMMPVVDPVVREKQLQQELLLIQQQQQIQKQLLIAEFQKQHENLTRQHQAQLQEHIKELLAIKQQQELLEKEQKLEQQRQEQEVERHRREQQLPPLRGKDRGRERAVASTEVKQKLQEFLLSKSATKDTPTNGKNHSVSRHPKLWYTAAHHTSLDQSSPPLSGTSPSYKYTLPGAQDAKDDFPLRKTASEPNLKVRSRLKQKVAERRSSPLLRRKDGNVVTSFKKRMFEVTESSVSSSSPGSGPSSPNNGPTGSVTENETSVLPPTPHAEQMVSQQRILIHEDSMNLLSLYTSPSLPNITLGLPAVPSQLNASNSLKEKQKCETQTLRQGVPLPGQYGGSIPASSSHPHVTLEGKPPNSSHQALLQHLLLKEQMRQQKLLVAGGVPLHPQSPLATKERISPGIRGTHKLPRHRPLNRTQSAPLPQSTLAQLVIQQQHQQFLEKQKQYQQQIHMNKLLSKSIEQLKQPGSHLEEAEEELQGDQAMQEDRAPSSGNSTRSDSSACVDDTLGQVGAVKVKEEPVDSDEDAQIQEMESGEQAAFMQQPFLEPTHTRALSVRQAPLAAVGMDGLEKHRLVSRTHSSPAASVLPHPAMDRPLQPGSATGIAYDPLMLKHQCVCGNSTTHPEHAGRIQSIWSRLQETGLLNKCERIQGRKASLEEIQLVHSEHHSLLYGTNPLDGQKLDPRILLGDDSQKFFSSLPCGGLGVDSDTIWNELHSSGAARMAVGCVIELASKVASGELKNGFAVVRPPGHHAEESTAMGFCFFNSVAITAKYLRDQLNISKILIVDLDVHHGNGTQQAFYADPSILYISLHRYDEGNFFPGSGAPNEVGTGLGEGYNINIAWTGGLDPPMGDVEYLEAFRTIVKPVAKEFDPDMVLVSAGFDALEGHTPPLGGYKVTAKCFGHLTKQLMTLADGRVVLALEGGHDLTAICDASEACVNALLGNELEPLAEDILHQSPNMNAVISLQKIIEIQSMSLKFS

HCT-116 [10] = experiment: Induction of apoptosis in human HCT116 cells assessed as apoptotic cells at 0.2 uM by Annexin-V FITC/propidium iodide staining-based flow cytometry (reference value: 6.3 +/- 0.4 %); assay type: functional
Homo sapiens [11] = species on record: Homo sapiens; experiment: Inhibition of BRD4/HDAC in human HCT116 cells assessed as increase in PARP cleavage at 0.2 to 0.5 uM measured after 24 hrs by Western blot analysis; assay type: cell-based
Mus musculus [12] = experiment: In vivo inhibition of BRD4 in BALB/cAnNCrl mouse xenografted with human HCT116 cells assessed as decrease in c-Myc expression in tumor tissue at 15 to 30 mg/kg, po administered on day 1 to day 19 measured on day 19 by immunohistochemical analysis; assay type: functional, organism-based; how it was run: as §1
LoVo = experiment: Cytotoxicity against human LoVo cells assessed as reduction in cell viability; assay type: functional, cell-based; how it was run: as §2

- inhibition [1]: Active
- inhibition [3]: inactive
- inhibition [4]: Active
- IC50 (Histone deacetylase 7): > 10 µM
- IC50 (Histone deacetylase 9): > 10 µM
SMILES: Cc1cc(-c2nc3sc4c(c3c(=O)[nH]2)CCN(C)C4)cc(C)c1OCCCCCC(=O)NO
- Activity (HCT-116 [2]): Active
- viability at 0.5 µM (HCT-116 [5]): 44.9%
- Activity (HCT-116 [6]): Dose-dependent effect
- Activity (HT-29): Active
- inhibition (Homo sapiens [7]): Active
- Activity [8]: Non-Toxic
- inhibition (Mus musculus [9]): Active
- Activity (HCT-116 [10]): 33.2%
- inhibition (Homo sapiens [11]): Active
- inhibition (Mus musculus [12]): Active
- Activity (LoVo): Active
